Experimental data taken from article PMC8099784 (Redox Biology, 2021).
Read-outs that look alike come from different tables or passages of the source. Peptide text beside a SMILES is read from it. * marks the point of attachment. Cbz = O=C(OCc1ccccc1)*; CH2F = FC*

Tests used:
[1] = test system: HepG2; assay: MTT cell viability assay, HepG2 cells; assay type: cell-based, human; details: for effect of caspase inhibitors on the effects of 23 on cell viability: HepG2, pretreated 2 h (Z-VAD-FMK 10 μM, Ac-DEVD-CHO 50 μM, Z-LEHD-FMK TFA 20 μM); for effect on 23-induced cell morphological changes and cell viability: HepG2, 10 μM pretreated 1 h
Procedure, shortened: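 HepG2 at 5 × 10^3 cells/well, overnight, in RPMI 1640 with 10% FBS. Dose series for 24 h, or 2.5 μM for 24 h after pretreatment: MitoQ 1 μM for 1 h; Fer-1, DFO or Z-VAD-FMK 10 μM for 1 h; or Z-VAD-FMK 10 μM, Ac-DEVD-CHO 50 μM or Z-LEHD-FMK 20 μM for 2 h. MTT 4 h, DMSO, 570 nm. Morphology imaged by inverted microscopy.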

[2] = molecular target: T1, Human Prdx I (Homo sapiens, UniProt Q06830); assay: Peroxidase activity of recombinant Prdx I; assay type: biochemical; details: Amplex Red probe, Fig. 4H
T1 sequence (Q06830 1-199): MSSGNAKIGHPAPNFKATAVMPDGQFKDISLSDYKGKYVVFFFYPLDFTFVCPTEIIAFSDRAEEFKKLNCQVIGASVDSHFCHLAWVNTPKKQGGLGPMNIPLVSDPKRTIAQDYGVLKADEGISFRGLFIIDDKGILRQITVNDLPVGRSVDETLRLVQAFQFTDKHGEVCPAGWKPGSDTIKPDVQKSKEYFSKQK
Procedure, shortened: (§1)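 Human Prdx I or II cloned in pET28a, expressed in E. coli BL21, purified. In 50 mM sodium phosphate pH 7.4, enzyme (30 μM solution) preincubated with compound 30 min at RT. H2O2 (10 μM solution) added for 10 min, then Amplex Red (50 μM solution) with HRP (1 U/mL solution) for 10 min. Fluorescence ex 535/em 595 nm; n = 3.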

[3] = test system: 7860; assay: MTT cell viability assay, 7860 cells; assay type: cell-based, human
Procedure, shortened: (§2)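 Cells kept in RPMI 1640 with 10% FBS and penicillin/streptomycin at 37 °C, 5% CO2. Seeded at 5 × 10^3 cells/well overnight, exposed to a concentration series for the stated time. MTT (5 mg/mL) added for 4 h, crystals dissolved in DMSO, absorbance read at 570 nm. Normalized to DMSO vehicle; three independent runs; IC50 by curve fitting.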

[4] = molecular target: T2, Human Prdx II (Homo sapiens, UniProt P32119); assay: Peroxidase activity of recombinant Prdx II; assay type: biochemical; details: Amplex Red probe, Fig. 4I
T2 sequence (P32119 1-198): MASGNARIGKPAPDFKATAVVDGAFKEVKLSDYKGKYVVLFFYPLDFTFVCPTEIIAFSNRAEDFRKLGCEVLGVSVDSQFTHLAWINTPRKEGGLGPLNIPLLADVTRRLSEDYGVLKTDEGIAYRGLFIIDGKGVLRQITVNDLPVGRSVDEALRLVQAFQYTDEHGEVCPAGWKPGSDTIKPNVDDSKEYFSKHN
Procedure, shortened: as §1

[5] = test system: A549; assay: MTT cell viability assay, A549 cells; assay type: cell-based; details: Homo sapiens, A549, read-out: IC50 (μM) A549
Procedure, shortened: as §2

[6] = test system: HBE; assay: MTT cell viability assay, HBE normal lung cells; assay type: cell-based, human; details: read-out: IC50 (μM) HBE
Procedure, shortened: as §2

[7] = test system: A2780; assay: MTT cell viability assay, A2780 cells; assay type: cell-based; details: Homo sapiens, A2780, read-out: IC50 (μM) A2780
Procedure, shortened: as §2

[8] = test system: HepG2 cells; assay: C11-BODIPY lipid peroxidation assay, HepG2; assay type: cell-based, human; details: HepG2, 10 μM pretreated 1 h, then 2.5 μM 23 for 24 h
Procedure, shortened: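 HepG2, 1.6 × 10^5 cells/well. Treated at 1.25, 2.5 or 5 μM for 24 h, or 2.5 μM for 0–24 h; some wells pretreated 1 h with Fer-1, DFO or Z-VAD-FMK (each 10 μM). Trypsinized cells stained in PBS with 1.5 μM C11-BODIPY, 15 min, 37 °C; FL1 flow cytometry. Mean ± SD, n = 3.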

[9] = test system: HepG2 cells; assay: ROS detection by DCFH-DA, HepG2; assay type: cell-based, human; details: then 2.5 μM 23 for 24 h
Procedure, shortened: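 Cells seeded at 1.6 × 10^5 per well and exposed to treatment; HepG2 variants used MitoQ 1 μM for 1 h or a caspase-inhibitor pretreatment before 2.5 μM for 24 h. Trypsinized cells incubated 30 min in PBS with 10 μM DCFH-DA. Green fluorescence read on the FL1 flow-cytometry channel.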

[10] = test system: HepG2 cells; assay: Mitochondrial membrane potential; assay type: cell-based, human; details: HepG2, 10 μM pretreated 2 h, then 2.5 μM 23 for 24 h
Procedure, shortened: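 Cells seeded at 1.6 × 10^5 per well and exposed to treatment. Loaded with JC-1 for 1 h at 37 °C, washed twice in PBS, then held in serum-free medium. Red/green fluorescence ratio measured by flow cytometry.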

## CC(=O)N[C@@H](CC(=O)O)C(=O)N[C@@H](CCC(=O)O)C(=O)N[C@H](C(=O)N[C@H](C=O)CC(=O)O)C(C)C [Ac-DEVD-CHO]
[1]; then 2.5 μM 23 for 24 h
  effect of caspase inhibitors on the effects of 23 on cell viability: partially reversed

## C=C1C(=O)[C@]23C[C@H]1C[C@H](OC(C)=O)[C@H]2[C@]1(C)[C@@H](OC(C)=O)C[C@H](O)C(C)(C)[C@H]1C(=O)[C@@H]3OC(C)=O [Adenanthin]
[2]
  peroxidase activity of recombinant Prdx I: effectively inhibited
[1]; Homo sapiens, HepG2, read-out: IC50 (μM) HepG2
  IC50: 7.3 ± 0.8 µM
[3]; Homo sapiens, 786-0, read-out: IC50 (μM) 7860
  IC50: 5.5 ± 0.6 µM
[4]
  peroxidase activity of recombinant Prdx II: effectively inhibited
[5]
  IC50: 8.5 ± 1 µM
[6]; Homo sapiens, HBE
  IC50: 7.7 ± 1.1 µM
[7]
  IC50: 5.4 ± 0.9 µM

## N.N.[Cl][Pt][Cl] [Cisplatin]
[1]; read-out: IC50 (μM) HepG2, cytotoxicity, MTT, mean ± SD
  IC50: 8.5 ± 0.4 µM
[3]; read-out: IC50 (μM) 7860, cytotoxicity, MTT, mean ± SD
  IC50: 13.5 ± 1.3 µM
[6]; cytotoxicity, MTT, normal lung cell line, mean ± SD
  IC50: 9.2 ± 1.4 µM

## CC(=O)N(O)CCCCCNC(=O)CCC(=O)N(O)CCCCCNC(=O)CCC(=O)N(O)CCCCCN [DFO]
[8]
  effect on 23-induced lipid peroxidation: attenuated
[1]; then 2.5 μM 23 for 24 h, MTT
  effect on 23-induced cell morphological changes and cell viability: markedly blocked

## CCOC(=O)c1ccc(NC2CCCCC2)c(N)c1 [Fer-1]
[8]
  effect on 23-induced lipid peroxidation: attenuated
[1]; then 2.5 μM 23 for 24 h, MTT
  effect on 23-induced cell morphological changes and cell viability: markedly blocked

## COC1=C(OC)C(=O)C(CCCCCCCCCC[P+](c2ccccc2)(c2ccccc2)c2ccccc2)=C(C)C1=O [MitoQ]
[1]; HepG2, pretreated 1 μM 1 h, then 2.5 μM 23 for 24 h, MTT
  effect on 23-induced cell viability inhibition: reversed
[9]; HepG2, pretreated 1 μM 1 h
  effect on 23-induced ROS accumulation: reversed

## COC(=O)CC[C@H](NC(=O)[C@H](CC(C)C)NC(=O)OCc1ccccc1)C(=O)N[C@@H](Cc1cnc[nH]1)C(=O)N[C@@H](CC(=O)OC)C(=O)CF.O=C(O)C(F)(F)F [Z-LEHD-FMK TFA] (Cbz-LE(OMe)HD(OMe)-CH2F)
[1]; then 2.5 μM 23 for 24 h
  effect of caspase inhibitors on the effects of 23 on cell viability: partially reversed

## COC(=O)C[C@H](NC(=O)[C@H](C)NC(=O)[C@@H](NC(=O)OCc1ccccc1)C(C)C)C(=O)CF [Z-VAD-FMK] (Cbz-Val-Ala-Asp(OMe)-CH2F)
[1]; then 2.5 μM 23 for 24 h, MTT
  effect on 23-induced cell morphological changes and cell viability: markedly blocked
[1]; then 2.5 μM 23 for 24 h
  effect of caspase inhibitors on the effects of 23 on cell viability: partially reversed
[9]; HepG2, 10 μM pretreated 2 h
  effect on the changes in ROS caused by 23: no effect
[10]
  effect on the changes in MMP caused by 23: no effect
